# In article PMC5470083 (Molecular imaging, 2016):
# Where two headings read alike, the source gives them in different places.
# What was measured:
# PHF tau = PHF tau (Homo sapiens, UniProt P10636); assay type: binding
# amyloid plaques = amyloid plaques (Homo sapiens, UniProt P05067); assay type: binding
# Aβ = Aβ (Homo sapiens, UniProt P05067); assay: In vitro autoradiography binding inhibition of [11C]PiB on human AD brain slices; conditions: for % Block ± SD of tracer binding: 1 µmol/L compound, tracer 13 nmol/L [11C]PiB, human AD slices, n = 3
# tau (NFTs) [1] = biological target: T1, tau (NFTs) (Homo sapiens, UniProt P10636); assay type: binding; conditions: 1 µmol/L compound, human AD slices, n = 3
# Target sequence in this assay (P10636 623-708 limits assumed): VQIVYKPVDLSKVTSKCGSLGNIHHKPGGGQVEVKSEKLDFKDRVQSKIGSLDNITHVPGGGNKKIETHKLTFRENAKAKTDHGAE
# [2] = Plasma radiometabolite analysis; assay type: in vivo, mouse; conditions: normal mice
# In short: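 NMRI mice under isoflurane (2.5% in O2) received about 3.7 MBq of 18F-labelled tracer via a lateral tail vein. They were decapitated at 2, 10, 30 or 60 min PI (n = 3/time point). EDTA blood was kept on ice and spun at 2330 ×g for 10 min. Plasma (0.5 mL) was spiked with 10 µg authentic unlabelled compound and run on C18 HPLC. Fractions were γ-counted for % intact tracer, reported as mean ± SD.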
# tau (NFTs) [3] = biological target: T1, tau (NFTs); assay type: binding
# Target sequence in this assay (P10636 623-695 limits assumed): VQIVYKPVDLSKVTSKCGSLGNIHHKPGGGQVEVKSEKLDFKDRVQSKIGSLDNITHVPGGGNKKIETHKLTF
# [4] = Biodistribution in normal NMRI mice; assay type: in vivo, mouse; conditions: for %ID/g Blood / %ID/g Bone / %ID/g Brain / %ID/g Cerebellum / %ID/g Cerebrum / %ID/g Heart / %ID/g Kidneys / %ID/g Liver / %ID/g Lungs / %ID/g Muscle / %ID/g Pancreas / %ID/g Spleen: iv
# In short: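 Healthy male NMRI mice (30-40 g) under 2.5% isoflurane in O2 received about 0.9 MBq of 18F-labelled tracer by tail vein. They were decapitated at 2, 10, 30 and 60 min PI (n = 4/time point). Blood and organs were weighed and γ-counted. Blood, bone and muscle were taken as 7%, 12% and 40% of body mass. Blood clearance was calculated as the 2 min to 60 min activity ratio.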
# [5] = Perfused brain radiometabolite analysis; assay type: in vivo, mouse; conditions: normal mice
# NFTs = conditions: autoradiography on human AD brain tissue sections; ref [8],[11]; cited from earlier work
# [6] = read-out: % Block ± SD of tracer binding
# [7] = read-out: Inhibition of [11C]PiB binding, summary statements
# Chain of PHF tau (P10636 623-695 limits assumed): as above
# Chain of Aβ (P05067 672-711 limits assumed): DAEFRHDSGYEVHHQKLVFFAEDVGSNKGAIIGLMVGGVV
# Chain of amyloid plaques (P05067 672-711 limits assumed): as above
compound,measurement,setting,value
"COC(=O)c1ccc(-c2ccc3c(c2)[nH]c2ccncc23)cn1 [TAU8, Methyl 5-{5H-pyrido[4,3-b]indol-7-yl}pyridine-2-carboxylate]",Ki,PHF tau,> 4000 nM
same,Ki,amyloid plaques,> 4400 nM
same,inhibition at 1 µM,Aβ; [6],0%
Methyl 2-(4-nitrophenyl)benzo[d]thiazole-6-carboxylate [TAU2],% Block ± SD of tracer binding,tau (NFTs) [1]; tracer 10 nmol/L [18F]T808,48 ± 0.0%
"[18F]c1ccc(-c2ccc3c(c2)[nH]c2ccncc23)cn1 [T807, 7-[6-[^18F]fluoropyridin-3-yl]-5H-pyrido-[4,3-b]indole]","Mean % ± SD of intact tracer, plasma","[2]; 2 min after injection, n = 3",99 ± 1%
same,"Mean % ± SD of intact tracer, plasma","[2]; 2 min after injection, n = 3, listed as [^18F]T807",99%
same,"Mean % ± SD of intact tracer, plasma","[2]; 10 min after injection, n = 3",84 ± 5%
same,"Mean % ± SD of intact tracer, plasma","[2]; 30 min after injection, n = 3",60 ± 14%
same,"Mean % ± SD of intact tracer, plasma","[2]; 30 min after injection, n = 3, listed as [^18F]T807",60%
same,"Mean % ± SD of intact tracer, plasma","[2]; 60 min after injection, n = 3",45 ± 4%
same,Ki,PHF tau,1.1 nM
same,Ki,amyloid plaques,247 nM
same,% Block ± SD of tracer binding,"tau (NFTs) [3]; 1 µmol/L compound, tracer 28 nmol/L [18F]T807, human AD slices, n = 3",88 ± 0.0%
same,inhibition at 1 µM,tau (NFTs) [3]; [6],88%
same,% Block ± SD of tracer binding,tau (NFTs) [1]; tracer 7 nmol/L [18F]T808,94 ± 0.0%
same,%ID/g Blood,"[4]; blood, 2 min PI",1.5 ± 0.2 %ID/g
same,2/60 min activity ratio Blood (clearance from blood),"[4]; blood, 2 min to 60 min activity ratio",2.5
same,%ID/g Blood,"[4]; blood, 10 min PI",0.7 ± 0.0 %ID/g
same,%ID/g Blood,"[4]; blood, 30 min PI",0.7 ± 0.1 %ID/g
same,%ID/g Blood,"[4]; blood, 60 min PI",0.6 ± 0.1 %ID/g
same,%ID/g Bone,[4]; 2 min PI,0.1 ± 0.1 %ID/g
same,%ID/g Bone,[4]; 10 min PI,1.4 ± 0.2 %ID/g
same,%ID/g Bone,[4]; 60 min PI,0.1 ± 0.0 %ID/g
same,%ID/g Brain,"[4]; brain, 2 min PI",7.5 ± 1.1 %ID/g
same,2/60 min activity ratio Brain,"[4]; brain, 2 min to 60 min activity ratio",18.3
same,%ID/g Brain,"[4]; brain, 10 min PI",2.6 ± 0.5 %ID/g
same,%ID/g Brain,"[4]; brain, 30 min PI",0.8 ± 0.4 %ID/g
same,%ID/g Brain,"[4]; brain, 60 min PI",0.4 ± 0.2 %ID/g
same,%ID/g Cerebellum,[4]; 2 min PI,8.5 ± 1.4 %ID/g
same,%ID/g Cerebellum,[4]; 10 min PI,2.4 ± 0.5 %ID/g
same,%ID/g Cerebellum,[4]; 30 min PI,0.8 ± 0.4 %ID/g
same,%ID/g Cerebellum,[4]; 60 min PI,0.4 ± 0.2 %ID/g
same,%ID/g Cerebrum,[4]; 2 min PI,7.2 ± 1.0 %ID/g
same,%ID/g Cerebrum,[4]; 10 min PI,2.6 ± 0.5 %ID/g
same,%ID/g Cerebrum,[4]; 30 min PI,0.8 ± 0.4 %ID/g
same,%ID/g Cerebrum,[4]; 60 min PI,0.4 ± 0.2 %ID/g
same,%ID/g Heart,[4]; 2 min PI,6.8 ± 0.9 %ID/g
same,%ID/g Heart,[4]; 10 min PI,2.1 ± 0.3 %ID/g
same,%ID/g Heart,[4]; 30 min PI,1.3 ± 0.3 %ID/g
same,%ID/g Heart,[4]; 60 min PI,1.0 ± 0.1 %ID/g
same,%ID/g Kidneys,[4]; 2 min PI,35.9 ± 6.2 %ID/g
same,%ID/g Kidneys,[4]; 10 min PI,25.6 ± 3.0 %ID/g
same,%ID/g Kidneys,[4]; 30 min PI,15.8 ± 5.0 %ID/g
same,%ID/g Kidneys,[4]; 60 min PI,13.0 ± 2.6 %ID/g
same,%ID/g Liver,[4]; 2 min PI,12.6 ± 2.4 %ID/g
same,%ID/g Liver,[4]; 10 min PI,14.6 ± 1.0 %ID/g
same,%ID/g Liver,[4]; 30 min PI,20.7 ± 1.8 %ID/g
same,%ID/g Liver,[4]; 60 min PI,18.1 ± 2.2 %ID/g
same,%ID/g Lungs,[4]; 2 min PI,25.1 ± 11.9 %ID/g
same,%ID/g Lungs,[4]; 10 min PI,4.2 ± 1.8 %ID/g
same,%ID/g Lungs,[4]; 30 min PI,3.9 ± 1.2 %ID/g
same,%ID/g Lungs,[4]; 60 min PI,2.1 ± 0.7 %ID/g
same,%ID/g Muscle,[4]; 2 min PI,3.0 ± 1.8 %ID/g
same,%ID/g Muscle,[4]; 10 min PI,1.4 ± 0.3 %ID/g
same,%ID/g Muscle,[4]; 30 min PI,0.6 ± 0.1 %ID/g
same,%ID/g Muscle,[4]; 60 min PI,0.5 ± 0.1 %ID/g
same,%ID/g Pancreas,[4]; 2 min PI,4.1 ± 2.2 %ID/g
same,%ID/g Pancreas,[4]; 10 min PI,4.7 ± 0.7 %ID/g
same,%ID/g Pancreas,[4]; 30 min PI,2.1 ± 0.8 %ID/g
same,%ID/g Pancreas,[4]; 60 min PI,1.5 ± 0.6 %ID/g
same,%ID/g Spleen,[4]; 2 min PI,15.7 ± 5.1 %ID/g
same,%ID/g Spleen,[4]; 10 min PI,13.8 ± 12.5 %ID/g
same,%ID/g Spleen,[4]; 30 min PI,3.8 ± 1.3 %ID/g
same,%ID/g Spleen,[4]; 60 min PI,3.1 ± 1.7 %ID/g
same,% Block ± SD of tracer binding,Aβ,11 ± 0.1%
same,inhibition at 1 µM,Aβ; [6],11%
same,inhibition at 1 µM,Aβ; [7],< 17%
same,"Mean % ± SD of intact tracer, perfused brain","[5]; 10 min after injection, n = 3",100 ± 0%
same,"Mean % ± SD of intact tracer, perfused brain","[5]; 10 min after injection, n = 3, listed as [^18F]T807",~100%
same,"Mean % ± SD of intact tracer, perfused brain","[5]; 60 min after injection, n = 3",99 ± 1%
same,"Mean % ± SD of intact tracer, perfused brain","[5]; 60 min after injection, n = 3, listed as [^18F]T807",~100%
same,Kd,NFTs,15 nM
same,fold higher binding affinity for NFTs over Aβ,NFTs,25 fold
"COc1ccc(-c2csc(NN=Cc3ccccc3)n2)cc1 [TAU4, 1-Benzylidene-2-(4-(4-methoxyphenyl)thiazol-2-yl)hydrazine]",Ki,PHF tau,> 4000 nM
same,Ki,amyloid plaques,> 4400 nM
"COc1ccc(-c2ccc3c(c2)[nH]c2ccncc23)cn1 [TAU6, 2-Methoxy-5-{5H-pyrido[4,3-b]indol-7-yl}pyridine]",Ki,PHF tau,> 4000 nM
same,Ki,amyloid plaques,> 4400 nM
same,inhibition at 1 µM,Aβ; [6],0%
same,inhibition at 1 µM,Aβ; [7],< 17%
"[11CH3]Nc1ccc(-c2nc3ccc(O)cc3s2)cc1 [PiB, 2-[4-([^11C]methylamino)phenyl]benzothiazol-6-ol]",Ki,PHF tau,129 nM
same,% Block ± SD of tracer binding,Aβ,57 ± 0.0%
COc1ccc(CCN2CCC(Nc3nc4ccccc4n3Cc3ccc(F)cc3)CC2)cc1 [Astemizole],Ki,PHF tau,> 4000 nM
same,Ki,amyloid plaques,> 4400 nM
"COc1ccc(-c2csc(NN=Cc3ccccn3)n2)cc1 [TAU5, 2-(4-(4-Methoxyphenyl)thiazol-2-yl)-1-((pyridin-2-yl)methylene)hydrazine]",Ki,PHF tau,> 4000 nM
same,Ki,amyloid plaques,> 4400 nM
Cc1c(OCC(F)(F)F)ccnc1C[S+]([O-])c1nc2ccccc2[nH]1 (stereo not shown) [Lansoprazole],Ki,PHF tau,> 4000 nM
same,Ki,amyloid plaques,> 4400 nM
"COc1ccc(-c2ccc3c(c2)[nH]c2ccncc23)cc1 [TAU7, 7-(4-Methoxyphenyl)-5H-pyrido[4,3-b]indole]",Ki,PHF tau,14 nM
same,Ki,amyloid plaques,4.9 nM
same,inhibition at 1 µM,Aβ; [6],0%
"2-[4-(4-Fluorophenyl)phenyl]-1,3-benzothiazole [TAU3]",% Block ± SD of tracer binding,tau (NFTs) [1]; tracer 10 nmol/L [18F]T808,29 ± 0.1%
